Source: ChEMBL document CHEMBL1165887, “Structure-activity relationships of monomeric C2-aryl pyrrolo[2,1-c][1,4]benzodiazepine (PBD) antitumor agents” (J Med Chem, 2010)

Columns and labels:
[1] = Growth inhibition of human NCI60 cells after 48 hrs by SRB assay; format: functional; settings: NCI60, 48 h; for CC50: read-out: LC50 (the source's name)
[2] = test system: Calf thymus DNA; assay: Binding affinity to calf thymus DNA assessed as change in melting temperature after 4 hrs; format: nucleic-acid assay; settings: Bos taurus
Procedure, shortened: (§1)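 Calf thymus DNA at a fixed 100 μM (DNAp, 50 μM bp) in pH 7.00 buffer of 10 mM NaH₂PO₄/Na₂HPO₄ and 1 mM Na₂EDTA, 1:5 ligand/DNAp ratio, DMSO ≤0.3% v/v. Mixture kept at 37 °C for the stated time, then melted while absorbance at 260 nm was monitored. Tm taken at the midpoint of the normalized profile; ΔTm = Tm(DNA+ligand) − Tm(DNA), corrected for DMSO; mean of at least three runs.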

[3] = test system: Calf thymus DNA; assay: Binding affinity to calf thymus DNA assessed as change in melting temperature after 18 hrs; format: nucleic-acid assay; settings: Bos taurus; procedure, shortened: as §1
[4] = test system: K562; assay: Cytotoxicity against human K562 cells after 96 hrs by alamar blue assay; format: functional, cell-based; settings: K562, 96 h
Procedure, shortened: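 K562 cells kept in RPMI with 10% fetal calf serum and 2 mM glutamine, seeded at 10⁴ cells/mL. Compounds serially diluted in DMSO and added in triplicate; exposure 96 h at 37 °C, 5% CO₂. Alamar Blue (1 μM final) then added for a further 4 h; read by fluorescence emission at 580-620 nm.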

Row | Structure (SMILES) | GI50 [1] [nM] | TGI [1] [nM] | CC50 [1] [nM] | ΔTm [2] [°C] | ΔTm [3] [°C] | IC50 [4] [nM]
1 | COc1cc2c(cc1OC)C(=O)N1C=C(c3ccc(SC)cc3)C[C@H]1C=N2 | 5 | 20 | 1440 | 10.5 | 10.7 | 19
2 | COc1cc2c(cc1OC)C(=O)N1C=C(c3ccc(C(F)(F)F)cc3)C[C@H]1C=N2 | 4 | 30 | 1660 | 11.7 | 11.9 | 24.3
3 | COc1cc2c(cc1OC)C(=O)N1C=C(c3c(C)cccc3C)C[C@H]1C=N2 | 851 | 3460 | 20900 | 0.5 | 0.5 | > 1000
4 | C/C=C/C1=CN2C(=O)c3cc(O[C@@H]4O[C@@H](C)[C@H](NC)[C@@](C)(O)[C@H]4O)c(C)c(O)c3N[C@H](O)[C@@H]2C1 [SIBIROMYCIN] | 33 | 850 | 16700 | 16 | 16.3 | 1.4
5 | CO[C@H]1Nc2c(ccc(C)c2O)C(=O)N2C=C(/C=C/C(N)=O)C[C@@H]12 [ANTHRAMYCIN METHYL ETHER] | 13 | 1580 | 24500 | 11.2 | 13 | 8
6 | COc1cc2c(cc1OC)C(=O)N1C=C(c3cccs3)C[C@H]1C=N2 | 10 | 150 | 740 | 12.7 | 13 | 1.1
7 | COc1cc2c(cc1OC)C(=O)N1C=C(c3ccc4ccccc4c3)C[C@H]1C=N2 | 0.6 | 15 | 400 | 15.4 | 15.7 | 45.4
8 | COc1cc2c(cc1OC)C(=O)N1C=C(c3ccccc3C)C[C@H]1C=N2 | 12 | 250 | 10700 | 6.8 | 6.9 | 9.3
9 | COc1cc2c(cc1OC)C(=O)N1C=C(c3ccc(F)cc3)C[C@H]1C=N2 | 2 | 120 | 11200 | 10.4 | 10.6 | 1.6
10 | COc1cc2c(cc1OC)C(=O)N1C=C(c3cnc4ccccc4c3)C[C@H]1C=N2 | 0.1 | 1 | 180 | 18.1 | 18.2 | 8.9
11 | COc1cc2c(cc1OC)C(=O)N1C=C(c3cccc4c3sc3ccccc34)C[C@H]1C=N2 | 25 | 220 | 5370 | – | – | 163
12 | COc1cccc(C2=CN3C(=O)c4cc(OC)c(OC)cc4N[C@@H](S(=O)(=O)O)[C@@H]3C2)c1 | 5 | 70 | 0.4 | – | – | 7.1
13 | COc1cc2c(cc1OC)C(=O)N1C=C(c3ccccc3C(F)(F)F)C[C@H]1C=N2 | 16 | 160 | 4360 | – | – | 258
14 | COc1cc2c(cc1OC)C(=O)N1C=C(c3c(F)cccc3F)C[C@H]1C=N2 | 25 | 330 | 4360 | – | – | 7.1
15 | COc1cc2c(cc1OC)C(=O)N1C=C(c3ccncc3)C[C@H]1C=N2 | 18 | 600 | 26900 | – | – | 28.7
16 | COc1cc2c(cc1OC)C(=O)N1C=C(c3cccnc3)C[C@H]1C=N2 | 5 | 70 | 17000 | – | – | 18.2
17 | COc1cc2c(cc1OC)C(=O)N1C=C(/C=C/c3ccc(Cl)cc3)C[C@H]1C=N2 | 5 | 20 | 1000 | – | – | 15.4
18 | COc1cc2c(cc1OC)C(=O)N1C=C(c3ccc4c(c3)OCO4)C[C@H]1C=N2 | 2 | 30 | 3630 | 10.3 | 10.3 | 0.47
19 | COc1cccc(C2=CN3C(=O)c4cc(OC)c(OC)cc4N=C[C@@H]3C2)c1 | 11 | 60 | 4070 | 10.1 | 10.2 | 0.45
20 | COc1cc2c(cc1OC)C(=O)N1C=C(c3ccc(C(=O)N4CCN(C)CC4)cc3)C[C@H]1C=N2 | 15 | 710 | 13800 | – | – | 59.5
21 | COc1cc2c(cc1OC)C(=O)N1C=C(c3cccc4ccccc34)C[C@H]1C=N2 | 138 | 950 | 13900 | – | – | 572
22 | COc1cc2c(cc1OC)C(=O)N1C=C(/C=C/c3ccc(F)cc3)C[C@H]1C=N2 | 5 | 10 | 1100 | – | – | 0.13
23 | COc1cc2c(cc1OC)C(=O)N1C=C(c3ccc4[nH]ccc4c3)C[C@H]1C=N2 | 5 | 40 | 7080 | – | – | 12.6
24 | COc1cc2c(cc1OC)C(=O)N1C=C(c3cccc(C(=O)NCCN(C)C)c3)C[C@H]1C=N2 | 27 | 1860 | 10500 | – | – | 119

Row | Structure (SMILES) | GI50 [1] [nM] | TGI [1] [nM] | CC50 [1] [nM] | ΔTm [2] [°C] | ΔTm [3] [°C] | IC50 [4] [nM]
25 | COc1cc2c(cc1OC)C(=O)N1C=C(c3cccc(C(F)(F)F)c3)C[C@H]1C=N2 | 6 | 30 | 1350 | – | – | 46.8
26 | COc1cc2c(cc1OC)C(=O)N1C=C(c3ccc(C(=O)NCCO)cc3)C[C@H]1C=N2 | 158 | 1860 | 12600 | – | – | 161
27 | COc1cc2c(cc1OC)C(=O)N1C=C(c3ccc(N4CCN(C)CC4)cc3)C[C@H]1C=N2 | 5 | 80 | 8320 | – | – | 0.63
28 | COc1cc2c(cc1OC)C(=O)N1C=C(c3cccc(C#N)c3)C[C@H]1C=N2 | 4 | 560 | 16200 | – | – | 15.1
29 | COc1cc2c(cc1OC)C(=O)N1C=C(c3cccc(C(=O)NCCCN(C)C)c3)C[C@H]1C=N2 | 102 | 850 | 14100 | – | – | 273
30 | C=CC1=CN2C(=O)c3cc(OC)c(OC)cc3N=C[C@@H]2C1 | 78 | 1230 | 30200 | – | – | 2.7
31 | CCOc1ccc2cc(C3=CN4C(=O)c5cc(OC)c(OC)cc5N=C[C@@H]4C3)ccc2c1 | 2 | 20 | 1950 | – | – | 12.6
32 | COc1cc2c(cc1OC)C(=O)N1C=CC[C@H]1C=N2 | 1350 | 8130 | 60200 | – | – | 14.4
33 | COc1cc2c(cc1OC)C(=O)N1C=C(c3ccccc3)C[C@H]1[C@H](S(=O)(=O)O)N2 | 54 | 430 | 2.5 | – | – | 16.5
34 | COc1cc2c(cc1OC)C(=O)N1C=C(c3ccc4ccccc4c3)C[C@H]1[C@H](S(=O)(=O)O)N2 | 2 | 20 | 45.4 | – | – | 1.8
35 | COc1cc2c(cc1OC)C(=O)N1C=C(c3ccc(OCCCN(C)C)cn3)C[C@H]1C=N2 | 4 | 60 | 4070 | – | – | 9.4
36 | COc1cc2c(cc1OC)C(=O)N1C=C(c3ccc(C(C)(C)C)cc3)C[C@H]1[C@H](S(=O)(=O)O)N2 | 8 | 50 | 47.8 | – | – | 70
37 | COc1cc2c(cc1OC)C(=O)N1C=C(c3ccc([N+](=O)[O-])cc3)C[C@H]1C=N2 | 4 | 70 | 6920 | – | – | 13.1
38 | COc1ccc([C@H]2C[C@H]3C=Nc4cc(OC)c(OC)cc4C(=O)N3C2)cc1 | 9770 | 43600 | 91200 | – | – | > 1000
39 | COc1ccc2cc(C3=CN4C(=O)c5cc(OC)c(OC)cc5N=C[C@@H]4C3)ccc2c1 | 0.9 | 7 | 270 | – | – | 2.3
40 | COc1cc2c(cc1OC)C(=O)N1C=C(c3ccc(N4CCOCC4)cc3)C[C@H]1C=N2 | 5 | 160 | 13200 | – | – | 8.8
41 | COc1cc2c(cc1OC)C(=O)N1C=C(c3ccc(F)cc3)C[C@H]1[C@H](S(=O)(=O)O)N2 | 5 | 40 | 1.6 | – | – | 16.3
42 | COc1cc2c(cc1OC)C(=O)N1C=C(c3ccc4ncccc4c3)C[C@H]1[C@H](S(=O)(=O)O)N2 | 0.2 | 4 | 1.4 | – | – | 1.3
43 | COc1cc2c(cc1OC)C(=O)N1C=C(c3cccc4c3Sc3ccccc3S4)C[C@H]1C=N2 | 501 | 1740 | 8910 | – | – | > 1000
44 | COc1cc2c(cc1OC)C(=O)N1C=C(c3c(OC)cccc3OC)C[C@H]1C=N2 | 110 | 1100 | 11700 | – | – | 61
45 | COc1cc2c(cc1OC)C(=O)N1C=C(c3cccc(F)c3)C[C@H]1C=N2 | 3 | 50 | 16600 | – | – | 6.4
46 | COc1cc2c(cc1OC)C(=O)N1C=C(c3ccc(C(N)=O)cc3)C[C@H]1C=N2 | 9 | 460 | 13800 | – | – | 15.6
47 | COc1cc2c(cc1OC)C(=O)N1C=C(c3ccc(O)cc3)C[C@H]1C=N2 | 2 | 80 | 3390 | – | – | 10.3
